Test results as given in article PMC11626171 (Proceedings of the National Academy of Sciences of the …, 2024).

Experiments:
[1] = tested on: low-social male rhesus monkeys; assay: Face recognition memory, visual paired comparison task; format: in vivo, rhesus macaques (Macaca mulatta)
Summary of the method: (§1)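 Young adult males trained to breathe via mask-attached nebulizer until 2 min 40 s cumulative breathing. Dosed 0, 25 or 50 IU AVP per 1 mL in 0.4% 4-chlorobutanol/0.9% NaCl vehicle (vehicle as placebo), modified Latin square order, blinded, ≥1-week washout, 0900 dosing. Unique stimulus sets per dose on monitor. Looks +1 each; ln(novel/familiar) analysed by repeated-measures REML mixed model.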

[2] = tested on: low-social male rhesus monkeys; assay: Object recognition memory, visual paired comparison task; format: in vivo, rhesus macaques (Macaca mulatta); details: nebulized AVP (25 and 50 IU pooled) vs placebo, within-subjects, N = 8, testing began 30 min after nebulization
Summary of the method: as §1

[3] = tested on: low-social male rhesus monkeys; format: in vivo, rhesus macaques (Macaca mulatta); details: N = 8
Summary of the method: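 Low-social males habituated and given refresher mask training; next day nebulized at 0900 with 0, 25 or 50 IU per 1 mL (diluent placebo), order by modified Latin square, one-week washout. From 30 min post-dose, viewed on a monitor 61 cm from the cage videos of an unfamiliar adult male showing affiliative or aggressive behavior, interspersed with neutral nonsocial bouts, with a unique stimulus set per dose.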

[4] = Pharmacokinetics of nebulized AVP: cisternal CSF AVP levels; format: in vivo, rhesus macaques (Macaca mulatta); details: N = 4, ELISA
Summary of the method: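 Same blinded nebulization at 0900. Sedation with dexmedetomidine (0.015 to 0.075 mg/kg) plus ketamine (5 to 30 mg/kg) at 20 min. Paired cisternal CSF and femoral venous blood sampled at two timepoints per session (30/90 or 60/120 min). Blood-contaminated CSF excluded. Unextracted CSF run by enzyme immunoassay in duplicate. Values given as ratio to matched placebo timepoint, log-transformed, REML mixed model.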

[5] = Pharmacokinetics of nebulized AVP: plasma AVP levels; format: in vivo, rhesus macaques (Macaca mulatta); details: N = 4, ELISA
Summary of the method: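 Nebulized through a face mask for 2 min 40 s of cumulative breathing at 0900 (0, 25 or 50 IU per 1 mL; diluent vehicle as placebo). Sedated with dexmedetomidine/ketamine 20 min later. Femoral blood sampled at two of 30/60/90/120 min, on EDTA, spun 1600×g 4 °C 15 min. Plasma extracted, nitrogen-dried, reconstituted, enzyme immunoassay in duplicate, expressed as ratio to the matched placebo timepoint. Washout ≥1 week.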

[6] = tested on: children with ASD; details: 4-wk intranasal AVP treatment, pilot clinical trial; cited from earlier work
[7] = tested on: people with ASD; details: multisite clinical trial; cited from earlier work
[8] = nebulized AVP (25 and 50 IU pooled) vs placebo, within-subjects
[9] = nebulized 25 or 50 IU AVP, 30, 60, 90, 120 min postnebulization

| Molecule | face recognition memory (ratio of looks to novel versus familiar faces) ([1]; nebulized AVP (25 and 50 IU pooled) vs placebo, within-subjects, N = 8, testing began 30 min after nebulization) | recognition memory findings, 25 IU vs 50 IU AVP dose ([1]; nebulized AVP, faces and objects, N = 8) | object recognition memory (ratio of looks to novel versus familiar objects) [2] | affiliative response rate to conspecific aggressive cues [3, 8] | affiliative responses to conspecific affiliative communication cues [3, 8] | aggressive responses to conspecific aggressive or affiliative overtures [3, 8] | affiliative response findings, 25 IU vs 50 IU AVP dose ([3]; nebulized AVP) | aggressive response findings, 25 IU vs 50 IU AVP dose ([3]; nebulized AVP) | cisternal CSF AVP levels following AVP nebulization relative to placebo, time course [4, 9] | CSF AVP level effect, 50 IU vs 25 IU dose ([4]; nebulized AVP) | plasma AVP levels following AVP nebulization relative to placebo, time course [5, 9] | plasma AVP level effect, 50 IU vs 25 IU dose ([5]; nebulized AVP) | social abilities in children with ASD [6] | core behavioral symptoms in people with ASD [7] |
| --- | --- | --- | --- | --- | --- | --- | --- | --- | --- | --- | --- | --- | --- | --- |
| NC(=O)CC[C@@H]1NC(=O)[C@H](Cc2ccccc2)NC(=O)[C@H](Cc2ccc(O)cc2)NC(=O)[C@@H](N)CSSC[C@@H](C(=O)N2CCC[C@H]2C(=O)N[C@@H](CCCN=C(N)N)C(=O)NCC(N)=O)NC(=O)[C@H](CC(N)=O)NC1=O [AVP, [ARG8]-vasopressin] | rescued | did not differ between the 25 and 50 IU AVP doses | did not differ between treatment conditions | no treatment-related difference | reciprocated affiliative communication cues with species-typical affiliative responses | did not increase | did not differ between the 25 and 50 IU AVP doses | did not differ between the 25 and 50 IU AVP doses | progressive linear increase | consistently stronger in the 50 IU AVP dose compared to the 25 IU AVP dose | quadratic rise and fall | consistently stronger in the 50 IU AVP dose compared to the 25 IU dose | improves empathic accuracy, facial emotion recognition, and social abilities |  |
| CN1Cc2cc(Cl)ccc2-n2c(nnc2[C@H]2CC[C@H](Oc3ccccn3)CC2)C1 [balovaptan] |  |  |  |  |  |  |  |  |  |  |  |  |  | neither balovaptan [an AVPR1A antagonist ([49])], nor OXT ([50]), improve core behavioral symptoms |
| oxytocin [OXT] |  |  |  |  |  |  |  |  |  |  |  |  |  | neither balovaptan [an AVPR1A antagonist ([49])], nor OXT ([50]), improve core behavioral symptoms |
